Drawing on ChEMBL document CHEMBL3576816, “5'-Silylated 3'-1,2,3-triazolyl Thymidine Analogues as Inhibitors of West Nile Virus and Dengue Virus” (J Med Chem, 2015), this text covers inhibition and Activity for 14 compounds.

Activity calls are given as the source filed them. The calls are words filed in the database; no cut-off is given here.

The target in data set [1] is Human immunodeficiency virus type 1 reverse transcriptase (Human immunodeficiency virus 1) (UniProt Q72547). Description: Inhibition of HIV1 reverse transcriptase.
The test system of data set [2] is Human immunodeficiency virus 1. Description: Antiviral activity against HIV1. The format is functional, organism-based.
A further data set relates to Human betaherpesvirus 5. In words: Antiviral activity against Human cytomegalovirus. It is filed as functional, organism-based.
For data set [3], the system named is unidentified influenza virus. Description: Antiviral activity against Influenzae virus. The format is functional, organism-based.
The test system of a further data set is West Nile virus. In words: Antiviral activity against West Nile virus infected in BHK-WII RepRen1B cells assessed as inhibition of viral replication at 10 uM after 3 days by luciferase reporter gene assay relative to control. The format is functional. The settings on record: for inhibition at 10 µM: 72 h. In short, it runs like this:
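Compound (DMSO, 10 μM final) added next day in triplicate; lycorine 1 μM served as control inhibitor. Three days on, live-cell Renilla substrate (1:1000 in phenol-red-free DME, 10% FBS) replaced medium. Luminescence measured; triplicate means compared with DMSO-alone wells.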
(In general: Reporter assays use an easily measured gene product as a stand-in for the process of interest.)

The next data set relates to Dengue virus. Description: Antiviral activity against Dengue virus infected in BHK pD2-hRucPac-2ATG cells assessed as inhibition of viral replication at 10 uM after 3 days by luciferase reporter gene assay relative to control. It is filed as functional. The settings on record: for inhibition at 10 µM: 72 h. The gist of the method:
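Renilla luciferase-bearing DENV subgenomic replicon BHK cells, kept on 3 μg/mL puromycin, seeded at 1.5 × 10^3/well without selection. Next day, 10 μM final compound in DMSO added to triplicate wells; MPA 1 μM as control inhibitor. After 3 days, medium swapped for live-cell Renilla substrate (1:1000, phenol-red-free DME, 10% FBS). Luminescence read; triplicate mean compared with DMSO-only wells.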

The nature of data set [4]: Cytotoxicity against BHK cells infected with West Nile virus replicon assessed as cell viability at 10 uM after 3 days by CellTiter 96 aqueous one solution cell proliferation assay relative to control. The format is cell-based, Mesocricetus auratus. As to conditions: hamster, bhk, 72 h, 10 µM. In short, it runs like this:
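WNV replicon BHK cells, about 3 × 10^3/well, plated without antibiotic selection; next day compound in DMSO (10 μM final for screening, or eight serial dilutions), 3 days at 37°C, 5% CO2. Tetrazolium reagent, absorbance 450 nm, triplicate means versus DMSO wells; CC50 = 50% reduction in proliferation; CC50s mean ± SD of two experiments, top dose 200 μM.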

In the next data set the test system is Hepatitis C virus. In words: Antiviral activity against HCV. It is filed as functional, organism-based. The settings on record: Hepacivirus hominis.
Data set [5] can be described thus: Cytotoxicity against BHK cells infected with Dengue virus replicon assessed as cell viability at 10 uM after 3 days by CellTiter 96 aqueous one solution cell proliferation assay relative to control. It is filed as cell-based, Mesocricetus auratus. As to conditions: hamster, bhk, 72 h, 10 µM. In short, it runs like this:
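DENV replicon BHK cells, 1.5 × 10^3/well, plated without antibiotic selection; next day compound in DMSO (10 μM final for screening, or eight serial dilutions), 3 days at 37°C, 5% CO2. Tetrazolium (MTS-type) reagent, absorbance 450 nm, triplicate means versus DMSO wells; CC50 = 50% reduction in proliferation; CC50s mean ± SD of two experiments, top dose 200 μM.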
(In antiviral work, replicon cells carry a viral genome segment that copies itself.)

Take `Cc1cn([C@H]2C[C@H](n3nncc3-c3cc4ccccc4c4ccccc34)[C@@H](CO[Si](C)(C)C(C)(C)C)O2)c(=O)[nH]c1=O`: the inhibition (as a rule, the share of the control response that was lost under treatment) in [1] is “inactive”. In addition, the result (in [2]; with Human betaherpesvirus 5; in [3]; in the data set with Hepatitis C virus) was inactive. Moreover, the inhibition at 10 µM with West Nile virus was 99%; in the data set with Dengue virus, 21%. For the same compound, the values for the Activity in [4] and in data set [5] were 69% and 100%, respectively.
As for `Cc1cn([C@H]2C[C@H](n3nncc3-c3ccc(Oc4ccccc4)cc3)[C@@H](CO[Si](C)(C)C(C)(C)C)O2)c(=O)[nH]c1=O`, the inhibition result in data set [1] is “inactive”. For the same compound, the result (in data set [2]; in the data set on Human betaherpesvirus 5; in data set [3]; in the data set with Hepatitis C virus) was inactive. Further, the inhibition at 10 µM with West Nile virus and with Dengue virus was 95% in each case. In addition, the Activity came out at 79% in [4] and 73% in data set [5].
`COc1ccc2cc(-c3cnnn3[C@H]3C[C@H](n4cc(C)c(=O)[nH]c4=O)O[C@@H]3CO[Si](C(C)C)(C(C)C)C(C)C)ccc2c1`: in data set [1], the inhibition entry was “inactive”. The result (in data set [2]; in the data set with Human betaherpesvirus 5; in data set [3]; in the data set on Hepatitis C virus) was inactive. In addition, the inhibition at 10 µM in the data set on West Nile virus and in the data set on Dengue virus was 98% each time. The Activity amounted to 67% in data set [4] and 53% in [5].
Regarding `Cc1cn([C@H]2C[C@H](NC(=O)c3c[nH]c4ccccc34)[C@@H](CO[Si](C)(C)C(C)(C)C)O2)c(=O)[nH]c1=O`, the inhibition result in [1] is “inactive”. The result (in [2]; in the data set on Human betaherpesvirus 5; in data set [3]; with Hepatitis C virus) was inactive. For the same compound, the inhibition at 10 µM turned out to be 19% with West Nile virus and 90% in the data set on Dengue virus. Moreover, the Activity in data set [4] was found to be 93%; in data set [5], 27%.
As to `Cc1cn([C@H]2C[C@H](NC(=O)c3ccc4ccccc4c3)[C@@H](CO[Si](C)(C)C(C)(C)C)O2)c(=O)[nH]c1=O`, the inhibition result in data set [1] was “inactive”. For the same compound, the outcome (in [2]; in the data set with Human betaherpesvirus 5; in data set [3]; in the data set with Hepatitis C virus) was inactive. Besides, the values for the inhibition at 10 µM with West Nile virus and in the data set on Dengue virus were 99% and 98%, respectively. Besides, the Activity in data set [4] is 51%; in data set [5] it was 10%.
Turning to `Cc1cn([C@H]2C[C@H](n3cc(-c4cc5ccccc5c5ccccc45)nn3)[C@@H](CO[Si](C)(C)C(C)(C)C)O2)c(=O)[nH]c1=O`, the inhibition result in data set [1] is “inactive”. The outcome (in data set [2]; in the data set on Human betaherpesvirus 5; in data set [3]; in the data set with Hepatitis C virus) was inactive. The inhibition at 10 µM with West Nile virus came out at 97%; with Dengue virus, 77%. The Activity in data set [4] is 100%; in data set [5] it was 81%.
As for `Cc1cn([C@H]2C[C@H](n3nncc3C3CC3)[C@@H](CO[Si](C)(C)C(C)(C)C)O2)c(=O)[nH]c1=O`, the inhibition entry in data set [1] is “inactive”. Moreover, the outcome (in [2]; in the data set with Human betaherpesvirus 5; in data set [3]; in the data set on Hepatitis C virus) was inactive. Further, the results for the inhibition at 10 µM in the data set with West Nile virus and in the data set with Dengue virus were 21% and 6.4%, respectively. For the same compound, the Activity worked out at 100% in data set [4] and 93% in data set [5].
On to `COc1ccc2cc(-c3cnnn3[C@H]3C[C@H](n4cc(C)c(=O)[nH]c4=O)O[C@@H]3CO[Si](c3ccccc3)(c3ccccc3)C(C)(C)C)ccc2c1`, for which, in [1], the inhibition result was “inactive”. Further, the outcome (in data set [2]; in the data set on Human betaherpesvirus 5; in data set [3]; with Hepatitis C virus) was inactive. The inhibition at 10 µM with West Nile virus came to 99%; in the data set on Dengue virus it was 100%. The Activity in data set [4] worked out at 38%; in data set [5], 11%.
Turning to `Cc1cn([C@H]2C[C@H](NC(=O)c3c4ccccc4cc4ccccc34)[C@@H](CO[Si](C)(C)C(C)(C)C)O2)c(=O)[nH]c1=O`, the inhibition result in data set [1] is “inactive”. Besides, the outcome (in [2]; in the data set on Human betaherpesvirus 5; in [3]; with Hepatitis C virus) was inactive. Also, the inhibition at 10 µM in the data set with West Nile virus turned out to be 0%; in the data set with Dengue virus, 7.6%. For the same compound, the Activity in data set [4] is 100%; in [5] it was 98%.
`COc1ccc2cc(C(=O)N[C@H]3C[C@H](n4cc(C)c(=O)[nH]c4=O)O[C@@H]3CO[Si](C)(C)C(C)(C)C)ccc2c1`: in [1], the inhibition entry was “inactive”. Also, the outcome (in data set [2]; in the data set with Human betaherpesvirus 5; in [3]; with Hepatitis C virus) was inactive. Also, the inhibition at 10 µM turned out to be 95% in the data set with West Nile virus and 92% in the data set on Dengue virus. In addition, the Activity in [4] is listed as 50%; in [5] it was 8%.
`Cc1cn([C@H]2C[C@H](n3nncc3-c3cccc4ccccc34)[C@@H](CO[Si](C)(C)C(C)(C)C)O2)c(=O)[nH]c1=O`: the inhibition result in data set [1] was “inactive”. For the same compound, the outcome (in data set [2]; in the data set on Human betaherpesvirus 5; in data set [3]; in the data set with Hepatitis C virus) was inactive. The inhibition at 10 µM in the data set with West Nile virus came out at 100%; in the data set with Dengue virus it was 99%. The Activity in data set [4] turned out to be 8%; in data set [5], 60%.
In the case of `Cc1cn([C@H]2C[C@H](n3nncc3-c3ccc(-c4ccccc4)cc3)[C@@H](CO[Si](C)(C)C(C)(C)C)O2)c(=O)[nH]c1=O`, the inhibition entry in data set [1] is “inactive”. The result (in data set [2]; with Human betaherpesvirus 5; in data set [3]; in the data set with Hepatitis C virus) was inactive. Also, the inhibition at 10 µM amounted to 100% with West Nile virus and 99% in the data set with Dengue virus. For the same compound, the figures for the Activity in data set [4] and in data set [5] were 10% and 47%, respectively.
As for `Cc1cn([C@H]2C[C@H](N)[C@@H](CO[Si](C)(C)C(C)(C)C)O2)c(=O)[nH]c1=O`, the inhibition entry in data set [1] was “inactive”. The result (in [2]; in the data set on Human betaherpesvirus 5; in data set [3]; in the data set with Hepatitis C virus) was inactive. Also, the inhibition at 10 µM in the data set on West Nile virus and in the data set on Dengue virus was 0% in each case. Besides, the Activity in [4] and in data set [5] was 100% throughout.
With `Cc1ccc(S(=O)(=O)NC(=O)N[C@H]2C[C@H](n3cc(C)c(=O)[nH]c3=O)O[C@@H]2CO[Si](C)(C)C(C)(C)C)cc1`, the inhibition entry in data set [1] was “inactive”. Also, the outcome (in data set [2]; with Human betaherpesvirus 5; in [3]; with Hepatitis C virus) was inactive. For the same compound, the inhibition entry with West Nile virus and with Dengue virus was “Active” each time.
